Measurements: ChEMBL document CHEMBL1127600, “Mercaptoacyl amino acid inhibitors of atriopeptidase. 1. Structure-activity relationship studies of methionine and S-alkylcysteine derivatives” (J Med Chem, 1994)
pIC50: −log10 of the molar value.

Experiments:
[1] = molecular target: T1, Angiotensin-converting enzyme (Oryctolagus cuniculus, UniProt P12822); test: Tested in vitro for its inhibitory activity against angiotensin converting enzyme
T1 sequence (P12822 whole entry): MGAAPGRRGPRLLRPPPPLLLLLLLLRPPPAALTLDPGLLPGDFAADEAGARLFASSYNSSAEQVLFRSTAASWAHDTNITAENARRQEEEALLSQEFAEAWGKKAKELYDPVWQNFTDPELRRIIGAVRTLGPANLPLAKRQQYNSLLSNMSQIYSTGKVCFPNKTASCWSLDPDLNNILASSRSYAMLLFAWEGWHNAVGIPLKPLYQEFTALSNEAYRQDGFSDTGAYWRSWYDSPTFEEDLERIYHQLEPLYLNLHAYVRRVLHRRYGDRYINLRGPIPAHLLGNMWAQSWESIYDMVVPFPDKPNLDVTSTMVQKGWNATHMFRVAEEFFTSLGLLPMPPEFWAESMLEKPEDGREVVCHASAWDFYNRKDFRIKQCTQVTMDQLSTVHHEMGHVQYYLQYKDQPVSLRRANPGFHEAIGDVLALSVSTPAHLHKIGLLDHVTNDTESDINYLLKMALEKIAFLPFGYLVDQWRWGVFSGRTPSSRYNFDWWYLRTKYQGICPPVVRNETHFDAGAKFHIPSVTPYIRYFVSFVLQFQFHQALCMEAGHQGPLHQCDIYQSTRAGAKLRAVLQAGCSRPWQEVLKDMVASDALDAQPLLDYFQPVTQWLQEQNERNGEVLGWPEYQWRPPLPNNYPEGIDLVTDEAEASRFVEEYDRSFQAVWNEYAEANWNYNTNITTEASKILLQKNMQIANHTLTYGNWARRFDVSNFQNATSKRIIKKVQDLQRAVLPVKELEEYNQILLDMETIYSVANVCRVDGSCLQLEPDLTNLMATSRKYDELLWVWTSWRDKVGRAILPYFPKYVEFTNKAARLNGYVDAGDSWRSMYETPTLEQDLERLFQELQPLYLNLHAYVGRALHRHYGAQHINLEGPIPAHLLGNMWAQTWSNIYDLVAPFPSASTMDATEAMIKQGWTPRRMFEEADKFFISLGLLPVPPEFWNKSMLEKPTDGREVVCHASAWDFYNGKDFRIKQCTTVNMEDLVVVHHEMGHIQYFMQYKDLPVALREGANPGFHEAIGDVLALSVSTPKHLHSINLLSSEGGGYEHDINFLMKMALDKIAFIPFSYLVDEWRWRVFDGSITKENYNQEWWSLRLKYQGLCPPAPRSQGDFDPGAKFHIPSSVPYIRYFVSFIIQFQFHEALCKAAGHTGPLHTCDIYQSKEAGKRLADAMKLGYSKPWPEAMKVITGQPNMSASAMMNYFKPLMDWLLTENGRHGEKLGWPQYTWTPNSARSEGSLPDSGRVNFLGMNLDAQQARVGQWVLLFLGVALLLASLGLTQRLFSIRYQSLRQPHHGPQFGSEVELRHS

Neprilysin = molecular target: T2, Neprilysin (Oryctolagus cuniculus, UniProt P08049); test: In vitro inhibitory activity against neutral endopeptidase (NEP)
T2 sequence (P08049 whole entry): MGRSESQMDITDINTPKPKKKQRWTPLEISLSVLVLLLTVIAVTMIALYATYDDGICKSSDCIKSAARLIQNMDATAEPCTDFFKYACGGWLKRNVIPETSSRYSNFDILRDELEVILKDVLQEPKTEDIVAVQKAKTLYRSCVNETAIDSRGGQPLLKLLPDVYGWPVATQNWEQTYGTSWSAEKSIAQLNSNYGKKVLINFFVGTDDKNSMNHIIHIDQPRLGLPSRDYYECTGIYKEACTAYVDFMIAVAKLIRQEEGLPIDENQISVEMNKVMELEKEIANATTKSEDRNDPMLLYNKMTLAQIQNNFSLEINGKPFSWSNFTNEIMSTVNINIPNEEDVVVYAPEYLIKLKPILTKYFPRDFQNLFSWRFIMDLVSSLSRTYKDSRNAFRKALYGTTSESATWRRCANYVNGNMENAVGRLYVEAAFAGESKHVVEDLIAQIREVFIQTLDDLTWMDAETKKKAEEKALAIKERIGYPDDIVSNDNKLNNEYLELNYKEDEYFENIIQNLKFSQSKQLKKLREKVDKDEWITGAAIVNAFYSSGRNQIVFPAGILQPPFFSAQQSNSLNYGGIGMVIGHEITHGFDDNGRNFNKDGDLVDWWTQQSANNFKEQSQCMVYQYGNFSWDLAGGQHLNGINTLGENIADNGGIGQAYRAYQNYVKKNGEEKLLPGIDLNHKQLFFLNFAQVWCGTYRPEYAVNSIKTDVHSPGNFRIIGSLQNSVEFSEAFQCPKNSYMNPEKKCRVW
Method in brief: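 Purified rabbit kidney NEP (EC 24.11) was the enzyme source, with [³H]Leu-enkephalin as the substrate.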

Rattus norvegicus [2] = test: Tested for in vivo Antihypertensive activity in DOCA rat by giving peroral dose of 30 mg/kg; format: functional; conditions: route oral
Method in brief: (§1)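 Male Sprague-Dawley rats (100–150 g) had DOCA-Na hypertension induced and were used 17–21 days later if mean BP was >150 mmHg. Rats were not fasted. Mean BP was recorded after 90-min equilibration. Dosing was sc in TRIS buffer (2 mL/kg) or po in 0.4% aqueous methylcellulose (4 mL/kg). The maximum BP fall over 4 h versus vehicle controls was taken, averaged over four or more animals.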

Rattus norvegicus [3] = test: In vivo potentiation of ANF induced hypotension in rat, following subcutaneous dose of 30 mg/kg; format: functional
Method in brief: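 Conscious male SHR (270–300 g) had caudal artery and jugular vein cannulae placed under ether. After at least 90 min of stabilization, ANF 103-125 or 99-126 was given as an iv bolus at a submaximal dose. 60–90 min later, drug or vehicle (0.2% aqueous methylcellulose with 20% Tris-HCl) was given sc. ANF was repeated 15 min after dosing, and the response was compared with vehicle controls. Values are means of four or more animals.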

Rattus norvegicus [4] = test: Tested for in vivo Antihypertensive activity in DOCA rat by giving peroral dose of 10 mg/kg; format: functional; conditions: route oral; method in brief: as §1
Rattus norvegicus [5] = test: Tested for in vivo Antihypertensive activity in DOCA rat by giving subcutaneous dose of 30 mg/kg; format: functional; method in brief: as §1

SMILES	pIC50 [1]	pIC50 (Neprilysin)	Delta blood pressure (Rattus norvegicus [2])	Delta blood pressure (Rattus norvegicus [3])	Delta blood pressure (Rattus norvegicus [4])	Delta blood pressure (Rattus norvegicus [5])
Cc1ccc(CSC[C@@H](NC(=O)[C@@H](CS)Cc2ccc(-c3ccccc3)cc2)C(=O)O)cc1	6.74	6.74	19 mmHg	0 mmHg	–	–
O=C(N[C@@H](CSCc1ccccc1)C(=O)O)[C@@H](CS)Cc1ccccc1	6.94	7.72	–	11 mmHg	–	–
CSCC[C@@H](NC(=O)C(CSC(C)=O)Cc1ccccc1)C(=O)N1CCCC1 (stereo not given in full)	–	–	–	29 mmHg	24 mmHg	–
Cc1ccc(CSC[C@@H](NC(=O)[C@@H](CS)Cc2ccc3ccccc3c2)C(=O)O)cc1	6.34	< 6.52	–	0 mmHg	–	–
COc1ccc(CSC[C@@H](NC(=O)[C@@H](CS)Cc2ccccc2)C(=O)O)cc1	7.02	8.70	28 mmHg	–	–	–
COC(=O)[C@@H](CCSC)NC(=O)[C@H](CSC(C)=O)Cc1ccccc1	–	–	–	45 mmHg	14 mmHg	–
CSCC[C@@H](NC(=O)[C@@H](CSC(C)=O)Cc1ccccc1)C(=O)O	–	–	–	–	–	48 mmHg
CSCC[C@@H](NC(=O)[C@H](CSC(C)=O)Cc1ccccc1)C(N)=O	–	–	–	27 mmHg	–	–
CSCC[C@@H](NC(=O)C(CSC(C)=O)Cc1ccccc1)C(=O)NCCO (stereo not given in full)	–	–	–	25 mmHg	24 mmHg	–
CC(=O)SC[C@@H](Cc1ccccc1)C(=O)N[C@H](CSCc1ccc(C)cc1)C(N)=O	–	–	–	12 mmHg	29 mmHg	–
CC(C)(C)SC[C@@H](NC(=O)[C@@H](CS)Cc1ccccc1)C(=O)O	6.77	7.31	17 mmHg	25 mmHg	–	–
CCSC[C@@H](NC(=O)C(CS)Cc1ccccc1)C(=O)O (stereo not given in full)	7.35	8.19	–	25 mmHg	–	–
O=C(N[C@H](CSCCc1ccccc1)C(=O)O)[C@@H](CS)Cc1ccccc1	7.10	6.96	0 mmHg	37 mmHg	–	–
O=C(N[C@H](CSCCc1ccccc1)C(=O)O)[C@H](CS)Cc1ccccc1	< 6.00	6.88	38 mmHg	23 mmHg	–	–
CCOC(=O)[C@@H](CCSC)NC(=O)C1(CSC(C)=O)CCCC1	–	–	–	–	27 mmHg	–
CCSCC[C@@H](NC(=O)[C@H](CS)Cc1ccccc1)C(=O)O	< 6.00	7.51	0 mmHg	30 mmHg	–	–
Cc1ccc(CSC[C@@H](NC(=O)[C@H](CS)Cc2cccc3ccccc23)C(=O)O)cc1	7.05	7.41	–	0 mmHg	–	–
CSCC[C@@H](NC(=O)[C@@H](CS)Cc1ccccc1)C(=O)O	7.46	8.19	–	23 mmHg	31 mmHg	–
CCCC(CS)C(=O)N[C@H](CCSC)C(=O)O (stereo not given in full)	< 6.00	8.60	–	–	–	–
Cc1ccc(CSC[C@@H](NC(=O)[C@H](CS)Cc2ccccc2)C(=O)O)cc1C	< 6.00	6.27	–	0 mmHg	–	–
